Test results as given in paper PMC2788666 (Journal of medicinal chemistry, 2009).
“Also recorded” adds a separate entry of the source. Like-named read-outs stand apart in the source and are kept apart here.

Key:
μ opioid receptor [1] = target: T1, μ opioid receptor (Homo sapiens, UniProt P35372); assay: [35S]GTPγS binding mediated by the μ opioid receptor, agonist effects; type: biochemical; conditions: for Functional Activity at μ opioid receptor: [35S]GTPγS binding; for Emax (% stimulation) ± S.E.M., Mu Agonist Effects: CHO cells expressing μ opioid receptor
T1 sequence (P35372 whole entry): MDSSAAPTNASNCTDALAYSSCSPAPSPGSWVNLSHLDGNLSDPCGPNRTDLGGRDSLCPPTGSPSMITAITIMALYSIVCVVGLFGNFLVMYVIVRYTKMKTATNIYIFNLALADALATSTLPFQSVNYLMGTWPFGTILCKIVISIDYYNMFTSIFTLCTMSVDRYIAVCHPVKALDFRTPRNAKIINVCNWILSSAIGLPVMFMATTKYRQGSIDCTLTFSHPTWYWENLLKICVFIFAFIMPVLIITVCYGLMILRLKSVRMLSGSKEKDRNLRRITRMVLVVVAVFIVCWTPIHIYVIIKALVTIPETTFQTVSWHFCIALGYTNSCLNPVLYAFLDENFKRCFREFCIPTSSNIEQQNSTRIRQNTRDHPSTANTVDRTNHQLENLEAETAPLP

κ opioid receptor [2] = target: T2, κ opioid receptor (Homo sapiens, UniProt P41145); assay: Opioid binding to κ receptor, [3H]U69,593, CHO membranes; conditions: for times less active than unsubstituted C10 bivalent ligand 10 at the κ receptor: binding affinity versus 10; for Selectivity μ/δ/κ: ratio of Ki values, κ = 1
T2 sequence (P41145 whole entry): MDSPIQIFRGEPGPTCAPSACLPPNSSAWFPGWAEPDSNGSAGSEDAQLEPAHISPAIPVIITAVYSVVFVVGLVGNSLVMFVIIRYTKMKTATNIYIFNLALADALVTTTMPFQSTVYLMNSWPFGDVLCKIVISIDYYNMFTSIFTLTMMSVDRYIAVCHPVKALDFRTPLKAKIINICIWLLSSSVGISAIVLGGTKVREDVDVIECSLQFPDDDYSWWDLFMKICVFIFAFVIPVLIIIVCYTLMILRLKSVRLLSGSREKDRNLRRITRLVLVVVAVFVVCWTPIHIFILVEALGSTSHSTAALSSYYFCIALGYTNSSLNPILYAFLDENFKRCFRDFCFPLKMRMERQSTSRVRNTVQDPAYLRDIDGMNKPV
Procedure, shortened: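 Membranes from CHO cells stably expressing human κ opioid receptor were incubated 60 min at 25 °C in 50 mM Tris-HCl pH 7.5 with 1 nM (final) [3H]U69,593. […] Samples were filtered on glass-fibre filters presoaked ≥30 min in 0.1% polyethylenimine, washed three times with cold Tris buffer, and counted by scintillation. IC50 came from a log-probit least-squares fit, Ki from IC50/(1+S), and ratios from Ki values.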

κ opioid receptor [3] = target: T2, κ opioid receptor; assay: [35S]GTPγS binding mediated by the kappa opioid receptor, agonist effects; type: biochemical; conditions: for Functional activity at κ opioid receptor: [35S]GTPγS binding
Procedure, shortened: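 CHO cells expressing κ opioid receptor were incubated with test compound at 12 concentrations, and agonist-stimulated [35S]GTPγS binding was measured. EC50 and maximal stimulation (% stimulation) are reported with S.E.M.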

κ opioid receptor [4] = target: T2, κ opioid receptor; assay: [35S]GTPγS binding mediated by the kappa opioid receptor, antagonist effects; type: biochemical; conditions: for IC50 (nM) ± S.E.M., Kappa Antagonist Effects: binding stimulated with 100 nM U50,488; for Imax (% inhibition) ± S.E.M., Kappa Antagonist Effects: binding stimulated with 100 nM U50,488, set at 100% control
Procedure, shortened: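 Antagonist mode in CHO cells expressing κ opioid receptor: [35S]GTPγS binding was stimulated with 100 nM U50,488, taken as 100% control binding. Inhibition of this stimulated binding by test compound was measured, and IC50 and maximal inhibition (% inhibition) are reported with S.E.M.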

[5] = pH 7.4; ref [8]; cited from earlier work
κ opioid receptor [6] = target: T2, κ opioid receptor; conditions: ratio of Ki values, κ = 1; ref [2]; cited from earlier work
μ opioid receptor [7] = target: T1, μ opioid receptor; assay: [35S]GTPγS binding mediated by the μ opioid receptor, antagonist effects; type: biochemical; conditions: binding stimulated with 200 nM DAMGO; for Imax (% inhibition) ± S.E.M., Mu Antagonist Effects: set at 100% control

Row | Structure (SMILES) | Functional Activity at μ opioid receptor (μ opioid receptor [1]) | times less active than unsubstituted C10 bivalent ligand 10 at the κ receptor (κ opioid receptor [2]) | Functional activity at κ opioid receptor (κ opioid receptor [3]) | IC50 (nM) ± S.E.M., Kappa Antagonist Effects (κ opioid receptor [4]) | Imax (% inhibition) ± S.E.M., Kappa Antagonist Effects (κ opioid receptor [4]) | Selectivity μ/δ/κ (κ opioid receptor [2]) | times more stable than mono phenyl succinate [5] | Emax (% stimulation) ± S.E.M., Mu Agonist Effects (μ opioid receptor [1]) | Selectivity μ/δ/κ (κ opioid receptor [6]) | Imax (% inhibition) ± S.E.M., Mu Antagonist Effects (μ opioid receptor [7]) | Emax (% stimulation) ± S.E.M., Kappa Agonist Effects (κ opioid receptor [3]; CHO cells expressing κ opioid receptor) | IC50 (nM) ± S.E.M., Mu Antagonist Effects (μ opioid receptor [7])
1 | CC(CCCCCCC(C)C(=O)Oc1ccc2c(c1)[C@@]13CCCC[C@H]1[C@@H](C2)N(CC1CCC1)CC3)C(=O)Oc1ccc2c(c1)[C@@]13CCCC[C@H]1[C@@H](C2)N(CC1CCC1)CC3 (stereo partly drawn) [4a, Bis((−)-N-cyclobutylmethylmorphinan-3-yl) 2,9-dimethyldecanedioate] | Partial Agonist | approximately 10 times | partial agonists; also recorded: κ agonists; also recorded: Agonist | No inhibition | No inhibition |  |  |  |  |  |  | 
2 | C=CCN1CC[C@]23c4c5ccc(OC(=O)CCCCCCCCC(=O)Oc6ccc7c(c6)[C@@]68CCCC[C@H]6C(C7)N(CC6CCC6)CC8)c4O[C@H]2CCC[C@H]3[C@H]1C5 [compound 11, reference compound] | Partial Agonist |  | κ agonists; also recorded: Agonist | No inhibition | No inhibition |  |  |  |  |  |  | 
3 | CC(CCCCCCC(C)C(=O)Oc1ccc2c(c1)[C@@]13CCCC[C@H]1[C@@H](C2)N(CC1CCC1)CC3)C(=O)O (stereo partly drawn) [7a, 2,9-Dimethyldecanedioic acid 10-((−)-N-cyclobutylmethylmorphinan-3-yl) ester] | Partial Agonist |  | κ agonists; also recorded: Agonist | No inhibition | No inhibition | 1/48/1 |  |  |  |  |  | 
4 | CC(CC(=O)Oc1ccccc1)C(=O)O (stereo not drawn) [mono phenyl ester of 2-methylsuccinic acid] |  |  |  |  |  |  | 43 times |  |  |  |  | 
5 | CC(C)(CCCCCCC(C)(C)C(=O)Oc1ccc2c(c1)[C@@]13CCCC[C@H]1[C@@H](C2)N(CC1CCC1)CC3)C(=O)Oc1ccc2c(c1)[C@@]13CCCC[C@H]1[C@@H](C2)N(CC1CCC1)CC3 [4b, Bis((−)-N-cyclobutylmethylmorphinan-3-yl) 2,2,9,9-tetramethyldecanedioate] | Partial Agonist | approximately 10 times | partial agonists; also recorded: κ agonists; also recorded: Agonist | No inhibition | No inhibition | 1/32/1 |  |  |  |  |  | 
6 | O=C(CCCCCCCCC(=O)Oc1ccc2c(c1)[C@@]13CCCC[C@H]1[C@@H](C2)N(CC1CCC1)CC3)Oc1ccc2c(c1)[C@@]13CCCC[C@H]1[C@@H](C2)N(CC1CCC1)CC3 [compound 10, reference compound] | Partial Agonist |  | Agonist | No inhibition | No inhibition |  |  | 51 ± 6.5 % stimulation | 2/90/1 |  |  | 
7 | Oc1ccc2c(c1)[C@@]13CCCC[C@H]1[C@@H](C2)N(CC1CCC1)CC3 [Butorphan, butorphan] | Partial Agonist |  | Agonist |  |  |  |  | 50 ± 2.5 % stimulation |  | 50 ± 2.6 % inhibition | 80 ± 6.8 % stimulation | 
8 | O=C(O)CCCCCCCCC(=O)Oc1ccc2c(c1)[C@@]13CCCC[C@H]1[C@@H](C2)N(CC1CCC1)CC3 [compound 9, reference compound] | full μ agonist |  | κ agonists; also recorded: full agonist | No inhibition | No inhibition |  |  |  |  | No inhibition |  | No inhibition
9 | CC(C)(CCCCCCC(C)(C)C(=O)Oc1ccc2c(c1)[C@@]13CCCC[C@H]1[C@@H](C2)N(CC1CCC1)CC3)C(=O)O [7b, 2,2,9,9-Tetramethyldecanedioic acid 10-((−)-N-cyclobutylmethylmorphinan-3-yl) ester] |  |  |  |  |  | 3/22/1 |  |  |  |  |  | 
